Sampled rows, rich in hits. Any-hit rate of the full collection: about 3.1%.
LEDGF integ inh – blockers of LEDGF/p75-dependent integrase strand transfer – biochemical, TR-FRET, high throughput, primary screen; HIV-1 integrase (with human LEDGF/p75); TR-FRET IN-LEDGF/p75 DNA integration, Eu/Cy5; inhibition, % at 3.7 µM; actives 0.64% (n = 370,000); AID 743269, 2014;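 active = inhibition above the screen-wide mean plus 3 SD, cut at about 13% in these data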;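 note: signal is the Cy5 over europium emission ratio at 671 and 618 nm; 0% = plate median of compound wells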
rCAG RNA binder – binders of r(CAG) RNA repeats, primary screen, biochemical, fluorescence | r(CAG) RNA repeat, TO-PRO-1 dye displacement fluorescence | actives 1.3% (n = 370,000) | inhibition, % at 3 µM | AID 651821, 2012;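 active = inhibition above the plate cutoff, the mean of all test compounds on that plate plus 3 SD, cut at about 35% in these data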;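 note: 0% = DMSO alone and 100% = 100 µM mitoxantrone as full dye displacement; higher means more dye released from RNA so lower well fluorescence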
CSN inh – inhibitors of CSN-mediated cullin deneddylation, primary screen, biochemical, fluorescence polarization, uHTS; COP9 signalosome complex subunit 5 (Homo sapiens), Q92905; Purified CSN, SCF-Nedd8-OG deneddylation; inhibition, % at 12.5 µM; actives 0.38% (n = 360,000); AID 651999, 2013;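 active = pattern-corrected inhibition above about 35%, with an unprinted fluorescence ratio check between 0.5 and 1.5, limit read from the data, passing the limit was not always enough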;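 note: 0% = enzyme with substrate and 100% = substrate without enzyme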
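assay system = purified human Csn5 enzyme expressed in HEK293T cells | amount = 0.24 nM enzyme | buffer or medium = Tris/NaCl/DTT buffer, pH 7.5 | reagent = 10 nM SCFSkp2-Nedd8OG | compound = one concentration, 12.5 µM, 0.25% DMSO | times = 90 min reaction at room temperature | signal = FP | read-out basis = % inhibition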
MBD2 inh – inhibitors of MBD2 binding to methylated DNA, primary screen, biochemical, TR-FRET, DNA-binding domain, human | inhibition, % at 4.4 µM | actives 0.31% (n = 370,000) | MBD2 binding to methylated oligonucleotide | AID 686964, 2013; in the data active = inhibition above about 13%
Target sequence (Q9UBB5 whole entry, looked up, the tested form may be a part): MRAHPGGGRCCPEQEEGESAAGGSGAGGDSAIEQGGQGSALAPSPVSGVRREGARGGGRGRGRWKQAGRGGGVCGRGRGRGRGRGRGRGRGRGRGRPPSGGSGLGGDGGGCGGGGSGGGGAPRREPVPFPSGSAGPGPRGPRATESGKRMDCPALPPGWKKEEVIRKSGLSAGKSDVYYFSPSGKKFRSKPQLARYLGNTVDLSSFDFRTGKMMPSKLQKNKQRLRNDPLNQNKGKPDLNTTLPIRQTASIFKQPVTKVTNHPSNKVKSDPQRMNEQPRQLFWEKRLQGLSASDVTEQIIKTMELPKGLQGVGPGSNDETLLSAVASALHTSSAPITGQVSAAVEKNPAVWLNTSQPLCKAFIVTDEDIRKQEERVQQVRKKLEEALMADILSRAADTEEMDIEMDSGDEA
ATG4B inhibitor – ATG4B protease inhibitors, primary screen, biochemical, fluorescence, uHTS; Cysteine protease ATG4B (Homo sapiens), Q9Y4P1; ATG4B cleavage of LC3-PLA2, NBD-HPC fluorescence, 1 h; inhibition, % at 8.33 µM; actives 0.51% (n = 340,000); AID 504462, 2011; in the data active = inhibition above about 40%
UHRF1 MBD2 ctr – UHRF1 methylated DNA binding inhibitors, primary screen, counter-screen for MBD2 inhibitor project, biochemical, TR-FRET, human UHRF1, single concentration; inhibition, % at 4.4 µM; actives 0.75% (n = 370,000); AID 687016, 2013; UHRF1 binding to methylated oligo; E3 ubiquitin-protein ligase UHRF1 (Homo sapiens), Q96T88; in the data active = inhibition above about 21%;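 note: UHRF1 SRA domain binding a hemimethylated CpG hairpin DNA probe; 0% = median of test compound wells and 100% = reference inhibitor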
Numbers without * were called inactive; . = no result shown.

SMILES | LEDGF integ inh | rCAG RNA binder | CSN inh | MBD2 inh | ATG4B inhibitor | UHRF1 MBD2 ctr
O=C(Nc1ccc2c(c1)C(=O)NC2=O)c1cccc(C(F)(F)F)c1 | 4 | 4 | 3 | 7 | -6 | 21*
CC(=O)c1cccc(NC(=O)c2cc(C)no2)c1 | -5 | 1 | 3 | 0 | -8 | 64*
CSc1nnc(-c2cccc(NC(=O)c3ccccc3)c2)n1C | -1 | -5 | -4 | -3 | -8 | 26*
Cc1c(C(=O)Nc2ccc(Cl)cc2)c2ccccn2c1CCc1ccncc1 | -4 | 1 | 6 | 0 | -15 | 24*
COc1ccc(CNC(=O)O[C@H]2CC[C@@]34CCCN3C(=O)CCC[C@H]4C2)cc1OC | 1 | . | . | -2 | . | 1
O=C1/C(=C/c2cccnc2)CC/C1=C\c1cccnc1 | -8 | 8 | 8 | -2 | 28 | 40*
CC(=O)Cc1cc(=O)c2c(C)cc(O)c(C3OC(CO)C(O)C(O)C3O)c2o1 (stereo unspecified) | -2 | -2 | 0 | -2 | -5 | -2
CC1=CC(C)(C)N2C(=O)C3(C(C#N)=C(N)OC4=C3C(=O)CC(C)(C)C4)c3cccc1c32 (stereo unspecified) | 1 | -3 | . | 12 | . | 21*
O=C(COC(=O)c1cc(=O)[nH]c2ccccc12)NC1CCCC1 | 0 | -3 | -6 | 6 | -11 | 30*
O=C(Cc1ccc(Cl)c(Cl)c1)Nc1ccc(S(=O)(=O)Nc2ccon2)cc1 | 4 | 30 | . | 9 | . | 2
COc1ccc(CN2CCNC(=O)C2CC(=O)N(C)CC2CCOCC2)cc1C (stereo unspecified) | 3 | -2 | 4 | 0 | -9 | 31*
O=C1CC(=O)N(Cc2ccco2)C(=S)N1 | . | . | 61* | . | 46* | .
COC(=O)c1ccc2nc(-c3ccc(C#N)cc3)c(Cc3ccsc3)n2c1 | 0 | 14 | -6 | 5 | . | 22*
Cc1ccc(OCCN2CCOCC2)cc1C | -2 | -2 | -3 | -3 | 4 | -2
Clc1ccc(/C=N/NC2=Nc3cccc4cccc2c34)cc1 | 2 | 6 | 16 | 1 | 4 | -1
COc1ccc(CNc2cccc3[nH]c(C(F)(F)F)nc23)cc1 | -1 | 42* | -1 | -6 | -8 | 1
COc1cc([C@@H]2CC=C(C(=O)O)[C@H](c3ccccc3)N2S(=O)(=O)c2ccc(C)cc2)cc(OC)c1OC | 0 | 28 | -1 | -3 | 2 | -1
CC(C)CNc1cccc2c1S(=O)(=O)N(Cc1cn(Cc3ccc(F)cc3)nn1)Cc1ccccc1O2 | -2 | 8 | . | 2 | . | 2
C[n+]1c(-c2ccc(C=NNC(=O)c3ccc(C(=O)NN=Cc4ccc(-c5cn6ccccc6[n+]5C)cc4)cc3)cc2)cn2ccccc21 | 31* | 13 | . | 23* | . | 37*
O=Cc1cc(N=Nc2cccc(C(=O)O)c2)ccc1O | 1 | 1 | -1 | 0 | 7 | 11
O=C(NCCO)c1ccc2nc(-c3ccco3)c(-c3ccco3)nc2c1 | 77* | 54* | 22 | 9 | 5 | 42*
CCCCOCCCNC(=O)C[C@H]1C[C@@]2(C(=O)OC)C(=C[C@H](C3CCCC3)O[C@@H]2C)N(Cc2cccc3ccccc23)C1=O | -3 | 8 | . | -4 | . | 2
COc1cccc(C(=O)Nc2ccccc2NC(=O)c2cccc(OC)c2)c1 | 1 | -5 | 6 | 4 | -2 | 0
CCCC1CCC2(CCCN2CCOC(=O)Nc2ccc(F)cc2)CC1 (stereo unspecified) | 1 | . | . | -1 | . | -1
Cc1ccc2oc(-c3cccc(NC(=S)NC(=O)c4cccs4)c3)nc2c1 | -3 | 1 | -3 | 2 | 10 | 2
SMILES | LEDGF integ inh | rCAG RNA binder | CSN inh | MBD2 inh | ATG4B inhibitor | UHRF1 MBD2 ctr
CCC[C@H]1[C@@H](OC(=O)N2CCOCC2)CC[C@@]23CCCN2C(=O)CCC[C@@H]13 | -4 | . | . | 0 | . | 5
Fc1ccc(CNC(=S)NC2CCCCCC2)cc1 | -4 | -2 | -4 | 0 | 44* | 0
CCOc1ccc(/C=N/Nc2ccccn2)cc1OC | 2 | -3 | -2 | -2 | -9 | 47*
CN(C)CCNC(=O)c1ccccc1 | 0 | 2 | -3 | 2 | 5 | 0
CC(NC(=O)C1CCN(CCOc2ccc(Cl)cc2)CC1)c1cccc2ccccc12 (stereo unspecified) | -4 | 1 | -6 | 0 | . | 25*
CCC(=O)N1Cc2ccccc2-c2ccccc2C1=O | . | . | . | . | 41* | .
Cc1ccc(NC(=O)c2cc3ccccc3oc2=N)cc1 | 5 | 0 | -3 | -2 | 3 | 2
Cc1c(Cc2ccccc2)c(=O)oc2c(C)c(OCC(=O)Nc3ccc(C#N)cc3)ccc12 | -2 | 5 | 3 | 5 | -4 | 1
CCOC(=O)c1c(NC(=O)COC(=O)c2ccc(O)cc2)sc(C(=O)N(C)C)c1C | 8 | 6 | -4 | -5 | -11 | -3
CCCCNC(=O)N1CCCC1C(=O)Nc1cccc(OC)c1 (stereo unspecified) | 0 | 5 | . | 2 | . | -1
CCOC(=O)[C@]12CCCC=C1N(CCCOC)C(=O)[C@@H]2CC(=O)NCCc1ccccc1OC | 11 | -1 | . | -4 | . | 0
Cc1cc(-c2ccccc2)c2c(=O)[nH][nH]c2n1 | -2 | 6 | 2 | -2 | 8 | 49*
O=C(Nc1nccs1)C1CCCN1S(=O)(=O)c1ccc(Cl)cc1 (stereo unspecified) | -1 | -4 | 3 | 3 | 0 | 25*
Cn1c2c(c(=O)n(C)c1=O)C(c1ccc(C(F)(F)F)cc1)CC(=O)N2 (stereo unspecified) | -1 | 6 | 2 | -5 | 6 | 31*

Bioassay records deposited in PubChem BioAssay by several laboratories.
